# This is a sample that favours compounds with a hit; in the whole collection about 3.1% have one here.
# EWS-Fli inh: EWS/Fli transcriptional activity inhibition. A673 NR0B1-luciferase reporter, viability-normalised. inhibition, % at 12.6 µM. 350,000 compounds, 0.67% hits. AID 651661;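 active = mean inhibition of at least 50% after viability correction, with every replicate also passing that limit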;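 also: firefly luciferase signal divided by Alamar Blue viability fluorescence both relative to DMSO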
# PAX8 reporter: PAX8 transcriptional activity inhibition; RMG-I TPO-luciferase reporter, SteadyGlo, 24 h; inhibition, % at 12.6 µM; 360,000 compounds, 1.2% hits; AID 652154;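 active = mean replicate inhibition at least 60% with every replicate also reaching 60%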;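 also: luciferase light reporting Pax8 driven TPO promoter activity; plate controls were median of neutral control wells for no effect and mitoxantrone controls for full effect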
# HIV Env fusion: HIV envelope-mediated fusion inhibition. HeLa-JRFL Env/CEM21 cell fusion, luciferase. inhibition, % at 12.3 µM. 360,000 compounds, 1.1% hits;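 active = mean replicate inhibition score of at least 50 and every replicate individually at or above 50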;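 also: 0% = plate neutral controls and 100% = maraviroc near 300 nM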
# FGF22 binding: shifts melting point of recombinant human FGF22. Q9HCT0. 340,000 compounds, 1.5% hits. activity (Tm shift, normalised), % at 9.99 µM. AID 651658. recombinant FGF22 thermal shift, SYPRO orange fluorescence; percent of sucrose octasulfate shift, DMSO zero;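 active = mean Tm shift, scaled 0 neutral to 100 positive control, at about 1.3% or above, every replicate too, limit read from the data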
# Target sequence (Q9HCT0 whole entry, looked up): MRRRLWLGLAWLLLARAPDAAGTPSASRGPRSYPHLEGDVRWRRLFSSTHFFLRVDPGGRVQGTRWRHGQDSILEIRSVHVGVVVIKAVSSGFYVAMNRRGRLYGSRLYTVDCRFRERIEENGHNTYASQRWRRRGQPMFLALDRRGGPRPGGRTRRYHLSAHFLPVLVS
# FN deposition inh: fibronectin deposition inhibition; AH1F fibroblasts, Alexa488-fibronectin deposition fluorescence, overnight; inhibition, % at 12.6 µM; 350,000 compounds, 0.086% hits; AID 743247;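 active = mean inhibition across replicates of 30% or more, regardless of how many single replicates reach that level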;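 also: positive control wells lacked labelled fibronectin entirely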
#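 Material: AH1F fibroblasts assembling fluorescent fibronectin matrix; amount: 10000 AH1F cells/well; medium: DMEM, 2% serum; reagent: Alexa488-fibronectin, 24 nM final in well; dosing: single compound dose, delivered by pin transfer; incubation: 1 h adhesion, overnight exposure; detection: fluorescence after three HBSS washes, excitation 485 nm, emission 525 nm; measure: fibronectin deposition inhibition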
# PGC1a acetyl inh: lowers PGC1a acetylation signal in U2OS cells; AlphaScreen anti-acetyl-lysine; with virally co-expressed GCN5 acetyltransferase; AID 651687; inhibition, % at 15.6 µM; 350,000 compounds, 0.17% hits;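 active = every replicate shows inhibition of at least 40%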;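 also: 0% = neutral control wells and 100% = positive control wells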
# * = called active by the depositor; . = no result shown; [ ] = another dose, or the depositor's remark.
SMILES,EWS-Fli inh,PAX8 reporter,HIV Env fusion,FGF22 binding,FN deposition inh,PGC1a acetyl inh
CCC(C)NC(=O)C1CCCN(C(=O)Nc2ccc(F)cc2)C1 (stereo unspecified),.,.,56.7*,.,-1.2,10.8
CC(C)CCN1CCN=C1Nc1ccccc1,2.0,4.0,59.8*,0.1,-2.9,6.1
CC(C)(C)NS(=O)(=O)c1cc2c3c(c1)CCN3C(=O)CC2,8.9,-3.1,2.7,0.2,1.3,4.7
COC(=O)C1=C(C)N(Cc2cccc(C(F)(F)F)c2)C(=NCc2ccc3c(c2)OCO3)NC1c1cccc(F)c1 (stereo unspecified),45.4,65.0*,30.6,-0.4,-0.6,.
O=C(CSc1nc2ccccc2c(=O)n1-c1ccccc1)NCc1ccco1,.,.,.,.,.,0.3
COCCNC(=O)C[C@H]1CC[C@@H]2[C@H](COc3ccc(NC(=O)c4cc(C)on4)cc3C(=O)N2C)O1,2.2,2.6,.,0.0,-12.9,6.1
O=C(C[C@H]1C[C@H]2c3cc(NC(=O)c4cccnc4)ccc3O[C@H]2[C@H](CO)O1)NCCN1CCCCC1,-8.7,-3.5,4.6[16.7 µM],-0.1,.,-7.9
C[C@@H]1CN([C@@H](C)CO)C(=O)c2c(c3ccccc3n2C)-c2ccccc2CO[C@@H]1CN(C)C(=O)CCN(C)C,-9.9,-11.5,-8.4[16.7 µM],-0.8,4.9,-30.4
COc1cc(-c2cc(NC=O)c3ncc(-c4ccc(F)cc4)n3c2)cc(OC)c1OC,14.7,18.2,-7.2,-0.5,9.7,-21.1
O=C(C[C@H]1CC[C@H]2[C@@H](COC[C@@H](O)CN2Cc2cccc(Cl)c2)O1)N1CCCCC1,10.2,8.5,17.0[16.7 µM],0.0,-12.6,-15.4
CC(C)C#Cc1ccc([C@H]2[C@@H](CO)N3C(=O)CN(C(=O)C4CCCCC4)C[C@H]23)cc1,-8.8,-9.6,.,1.0,.,-14.8
OCCNCCCCSc1ccc(Cl)cc1,-2.2,10.8,-4.6,0.1,.,.
CCCN1[C@H](C(=O)NCCCN2CCOCC2)[C@@H](CO)[C@@H]2Cn3c(ccc(-c4ccccc4)c3=O)[C@@H]21,1.3,-2.1,.,0.0,.,.
CCOc1ccc(S(=O)(=O)N2CCN(C)CC2)c(C)c1C,.,.,.,.,.,-0.3
O=C(NCc1ccccc1)NCc1cccs1,-21.8,-16.2,-6.7,43.3*,0.8,-8.9
CCOC(=O)c1c(NC(=O)CNCCO)sc(C)c1C,.,.,.,.,.,-13.3
CCOc1ccc(S(=O)(=O)N2CCCCC2)c(C)c1C,0.7,22.7,20.7,43.0*,6.4,.
Cn1c(=O)c2[nH]c(CCNC(=O)c3ccccc3)nc2n(C)c1=O,-5.1,7.8,.,43.1*,-11.0,-3.7
CO[C@@H]1CN(C)C(=O)c2cc(NC(=O)Nc3cc(F)ccc3F)ccc2OC[C@H](C)N(C(=O)c2cnccn2)C[C@H]1C,-6.3,11.0,.,0.2,-9.5,2.8
COc1cccc(NC(=O)N(C)C[C@@H]2Oc3ncc(C4=CCCCC4)cc3C(=O)N([C@H](C)CO)C[C@H]2C)c1,2.1,.,-11.9[16.7 µM],-0.9,.,0.0
C/C(=N\NC(=O)COc1ccccc1-c1ccccc1)c1ccccn1,0.0,81.1*,10.6,-0.1,-3.0,6.2
C[C@@H]1CCCCO[C@@H](CN(C)C(=O)c2ccccc2)[C@H](C)CN([C@@H](C)CO)C(=O)c2cc(NC(=O)Nc3ccc(C(F)(F)F)cc3)ccc2O1,10.9,49.0,56.6*[16.7 µM],0.6,.,18.8
CCCNC(=O)Nc1ccc2c(c1)C(=O)N(C)C[C@@H](OC)[C@@H](C)CN(C(=O)C1CCOCC1)[C@@H](C)CO2,-3.1,-7.9,.,-0.1,9.2,-1.1
CN(C)C(=O)[C@@H]1[C@@H](CO)[C@@H]2Cn3c(ccc(-c4ccccc4F)c3=O)[C@H]1N2C(=O)c1cccnc1,-0.1,-3.2,.,0.0,.,.
O=C1/C(=C/c2ccccc2)SC(=S)N1CC(=O)N1CCCCC1c1cccnc1 (stereo unspecified),.,90.3*,7.0,0.0,10.1,.
SMILES,EWS-Fli inh,PAX8 reporter,HIV Env fusion,FGF22 binding,FN deposition inh,PGC1a acetyl inh
CC(=O)c1cccc(-c2ccnc3c2CC(C(=O)NCc2ccccc2)O3)c1 (stereo unspecified),63.1*,82.8*,-124.4,-0.3,-1.8,.
C[C@@H]1CN([C@H](C)CO)C(=O)c2cccc(NC(=O)C3CC3)c2O[C@@H]1CN(C)C,2.0,-18.3,13.3[16.7 µM],0.0,.,7.7
CC(C)CNC(C)C(=O)Nc1ccc(S(N)(=O)=O)cc1 (stereo unspecified),2.7,12.5,3.2,43.2*,5.1,10.1
Cc1cccc(-n2c(SCC(=O)NCc3ccc4c(c3)OCO4)nc3ccccc3c2=O)c1,-14.4,2.4,39.3,0.0,-8.1,.
C=C(C)C(=O)OC1(C(F)(F)F)Oc2cc(C)ccc2NC1=O (stereo unspecified),.,93.0*,1.7,.,-8.2,-22.7
CC(C)NC(=O)Nc1ccc2c(c1)C(=O)N([C@@H](C)CO)C[C@@H](C)[C@H](CN(C)C(=O)Nc1ccc(C(F)(F)F)cc1)OCCCC[C@@H](C)O2,17.5,46.3,15.2[16.7 µM],0.0,.,3.5
C[C@H]1CN([C@@H](C)CO)C(=O)c2cc(NS(=O)(=O)c3ccccc3)ccc2O[C@H]1CN(C)Cc1ccc(C(=O)O)cc1,-7.8,.,-30.6[16.7 µM],-0.3,.,-2.8
CC[n+]1c(/C=C/c2c[nH]c3ccccc23)ccc2cc(C)ccc21,30.6,75.8*,-5.8,0.3,-117.9,.
O=C(NC1CCCCC1)C(c1cccs1)N(Cc1cccs1)C(=O)c1cccs1 (stereo unspecified),.,16.0,93.9*,.,-11.5,-21.4
COc1ccc(/C=C(/C#N)S(=O)(=O)c2ccc(C)cc2)cc1,.,13.8,-26.1,.,-11.9,2.1
CC(C)C(C(=O)NCc1ccco1)N(CC1CCCO1)C(=O)CNS(=O)(=O)c1ccccc1 (stereo unspecified),-3.2,8.1,2.2,43.3*,11.4,.
NC(N)=N/N=C/c1ccc(Br)cc1,56.0*,-15.2,7.2,-0.1,-2.3,.
CN1CCN(C(=O)/C(=C\c2cccs2)NC(=O)c2ccccc2)CC1,10.8,-6.7,18.7,27.2*,3.7,34.6
C[C@@H]1CCCCO[C@@H](CN(C)CC2CCCCC2)[C@@H](C)CN([C@@H](C)CO)C(=O)c2cc(NC(=O)c3ccccc3)ccc2O1,7.9,9.4,-10.7[16.7 µM],-0.3,14.3,-5.1
Cc1ccc(/C=C/C(=O)O)cc1S(=O)(=O)NC1CCS(=O)(=O)C1 (stereo unspecified),-8.1,-2.2,-6.4,43.5*,.,44.0

# Bioassay records (PubChem)
